Reference: ChEMBL document CHEMBL1138521, “Discovery of 4-(5-(4-chlorophenyl)-2-methyl-3-propionyl-1H-pyrrol-1-yl)benzenesulfonamide (A-867744) as a novel positive allosteric modulator of the alpha7 nicotinic acetylcholine receptor” (J Med Chem, 2009)
Active and inactive are the calls of the source. No cut-off for these calls is given here.

What was measured:
[1] = Oral bioavailability in rat at 2 umol/kg; assay type: ADME, organism-based; settings: in vivo
[2] = Cmax in rat at 2 umol/kg, po; assay type: ADME, organism-based; set-up: dose 2 umol/kg, route oral; settings: in vivo
[3] = Volume of distribution at steady state in rat at 2 umol/kg, iv; assay type: ADME, organism-based; settings: in vivo, read-out: Vdss
Oocyte [4] = experiment: Modulator activity at alpha7 nAChR in Xenopus laevis oocytes cells assessed as activation of electric currents at 0.1 nM to 10 uM at -60 mV by two-electrode voltage clamp technique; assay type: cell-based
Method in brief: (§1)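 Xenopus oocytes, collagenase-defolliculated, injected with ~20–25 ng α7 nAChR cRNA, kept at 18 °C and used 2–7 days later. Two-electrode voltage clamp at −60 mV, room temperature, in Ba2+-OR2 with 0.5 µM atropine. Modulator applied ≥60 s before 1 s application of 100 µM ACh. Apparent peak current expressed as percent of 100 µM ACh response; sigmoidal variable-slope fit.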

[5] = Cmax in dog at 1 umol/kg, po; assay type: ADME, organism-based, Canis lupus familiaris; set-up: dose 1 umol/kg, route oral; settings: in vivo
[6] = Plasma clearance in monkey at 0.5 umol/kg, iv; assay type: ADME, organism-based, Macaca mulatta; settings: rhesus monkey
Mus musculus = experiment: Improvement in gating deficits in DBA/2 mouse model of sensory gating deficits assessed as reduction in ratio of response to test stimulus relative to preceding response to conditioning stimulus at 0.1 to 10 umol/kg, ip by paired auditory stimulus paradigm assay; assay type: functional, organism-based
Method in brief: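 DBA/2 mice (16–20 g) implanted with hippocampal CA3 EEG electrodes under ketamine/xylazine/acepromazine, ≥4 days recovery. Dosed ip in 5% DMSO/5% Solutol in PBS immediately before recording; 120 paired 5 ms white-noise bursts 0.5 s apart over 30 min. N40 amplitude T:C ratio. Within-subjects random-order crossover with vehicle, ≥72 h apart; mean ± SEM, one-way ANOVA with Newman-Keuls test.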

Brain [7] = experiment: Drug level in brain of DBA/2 mouse model of sensory gating deficits at 10 umol/kg, ip; assay type: functional, tissue-based
Method in brief: (§2)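 DBA/2 mice dosed ip at 0.1, 1.0 or 10.0 µmol/kg in vehicle of 5% DMSO and 5% Solutol in PBS; brain concentration reported in ng/g.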

[8] = Metabolic stability in rat liver microsomes assessed as compound remaining after 30 mins; assay type: ADME, Microsome; settings: read-out: Stability
Method in brief: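 Microsomes prewarmed 10 min at 37 °C; reaction started with compound (1 µM final) and NADPH (1 mM final) at 0.5 mg/mL protein, in triplicate. Sampled at 0, 10, 20 and 30 min; stopped with acetonitrile/methanol containing warfarin internal standard; centrifuged supernatant analysed by HPLC-MS.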

[9] = Half life in monkey at 0.5 umol/kg, iv; assay type: ADME, organism-based, Macaca mulatta; settings: rhesus monkey, in vivo
[10] = Volume of distribution at steady state in dog at 0.5 umol/kg, iv; assay type: ADME, organism-based, Canis lupus familiaris; settings: in vivo, read-out: Vdss
Brain [11] = experiment: Drug level in brain of DBA/2 mouse model of sensory gating deficits at 0.1 umol/kg, ip; assay type: functional, tissue-based; method in brief: as §2
Oocyte [12] = experiment: Modulator activity at alpha7 nAChR in Xenopus laevis oocytes cells assessed as enhancement of acetylcholine-evoked electric currents at -60 mV by two-electrode voltage clamp technique; assay type: cell-based; method in brief: as §1
[13] = Half life in rat at 2 umol/kg, iv; assay type: ADME, organism-based; settings: in vivo
[14] = Oral bioavailability in dog at 1 umol/kg; assay type: ADME, organism-based, Canis lupus familiaris; settings: in vivo
Rattus norvegicus [15] = experiment: Plasma concentration Sprague-Dawley rat at 3 mg/kg; assay type: ADME, organism-based; set-up: dose 3 mg/kg; settings: in vivo
Method in brief: (§3)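 Anesthetized rat cardiovascular assay at 3, 10 and 30 mg/kg, with plasma concentrations measured alongside mean arterial pressure, heart rate, contractility and peripheral vascular resistance.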

[16] = target: Neuronal acetylcholine receptor; alpha4/beta2 (Homo sapiens) (UniProt P17787+P43681); experiment: Activity at human recombinant alpha4beta2 nAChR expressed in HEK293 cells assessed as potentiation of nicotine-evoked calcium transients up to 30 uM; assay type: cell-based
Brain [17] = experiment: Drug level in brain of DBA/2 mouse model of sensory gating deficits at 1 umol/kg, ip; assay type: functional, tissue-based; method in brief: as §2
[18] = Volume of distribution at steady state in monkey at 0.5 umol/kg, iv; assay type: ADME, organism-based, Macaca mulatta; settings: rhesus monkey, in vivo, read-out: Vdss
[19] = target: Neuronal acetylcholine receptor subunit alpha-7 (Rattus norvegicus) (UniProt Q05941); experiment: Modulator activity at alpha7 nAChR in rat neonatal cortical neurons assessed as enhancement of (R)-4-chloro-N-(quinuclidin-8-yl)benzamide-induced calcium flux response at 5 uM by FLIPR assay
Method in brief: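 Primary neonatal rat cortical neurons cultured on poly-D-lysine plates (10000 cells/well), assayed 3 days after plating. Calcium-3 dye in HBSS with 20 mM HEPES. After 10 s baseline, modulator added for 3–5 min, then agonist. Peak fluorescence increase over baseline in RFU, normalized to maximal value.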

Rattus norvegicus [20] = experiment: Plasma concentration Sprague-Dawley rat at 30 mg/kg; assay type: ADME, organism-based; set-up: dose 30 mg/kg; settings: in vivo; method in brief: as §3
Rattus norvegicus [21] = experiment: Plasma concentration Sprague-Dawley rat at 10 mg/kg; assay type: ADME, organism-based; set-up: dose 10 mg/kg; settings: in vivo; method in brief: as §3
[22] = Plasma clearance in dog at 0.5 umol/kg, iv; assay type: ADME, organism-based, Canis lupus familiaris
[23] = Half life in dog at 0.5 umol/kg, iv; assay type: ADME, organism-based, Canis lupus familiaris; settings: in vivo
[24] = Plasma clearance in rat at 2 umol/kg, iv; assay type: ADME, organism-based
Oocyte [25] = experiment: Modulator activity at alpha7 nAChR in Xenopus laevis oocytes cells assessed as decay of acetylcholine-evoked electric current response at -60 mV by two-electrode voltage clamp technique; assay type: cell-based; method in brief: as §1
[26] = target: Neuronal acetylcholine receptor; alpha3/beta4 (Homo sapiens) (UniProt P30926+P32297); experiment: Activity at human recombinant alpha3beta4 nAChR expressed in HEK293 cells assessed as potentiation of nicotine-evoked calcium transients up to 30 uM; assay type: cell-based
[27] = Cmax in monkey at 1 umol/kg, po; assay type: ADME, organism-based, Macaca mulatta; set-up: dose 1 umol/kg, route oral; settings: rhesus monkey, in vivo
[28] = Oral bioavailability in monkey at 1 umol/kg; assay type: ADME, organism-based, Macaca mulatta; settings: rhesus monkey, in vivo
[29] = target: T1, Neuronal acetylcholine receptor subunit alpha-7 (Homo sapiens, UniProt P36544); experiment: Allosteric modulator activity at alpha7 nAChR in human IMR32 cells assessed as stimulation of agonist-induced intracellular calcium level by FLIPR assay relative to 1-(5-chloro-2,4-dimethoxyphenyl)-3-(5-methylisoxazol-3-yl)urea; assay type: functional, cell-based; settings: IMR-32
Method in brief: (§4)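 IMR-32 human neuroblastoma cells (endogenous α7) on poly-D-lysine plates, loaded with calcium-4 no-wash dye in NMDG buffer (10 mM HEPES pH 7.4, 10 mM CaCl2) 1 h at 25 °C. Peak fluorescence over baseline, normalized to maximum; EC50 from 2–5 experiments in duplicate.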

[30] = target: T1, Neuronal acetylcholine receptor subunit alpha-7; experiment: Allosteric modulator activity at alpha7 nAChR in human IMR32 cells assessed as stimulation of agonist-induced intracellular calcium level by FLIPR assay; assay type: functional, cell-based, IMR-32; method in brief: as §4

T1 sequence (P36544 whole entry): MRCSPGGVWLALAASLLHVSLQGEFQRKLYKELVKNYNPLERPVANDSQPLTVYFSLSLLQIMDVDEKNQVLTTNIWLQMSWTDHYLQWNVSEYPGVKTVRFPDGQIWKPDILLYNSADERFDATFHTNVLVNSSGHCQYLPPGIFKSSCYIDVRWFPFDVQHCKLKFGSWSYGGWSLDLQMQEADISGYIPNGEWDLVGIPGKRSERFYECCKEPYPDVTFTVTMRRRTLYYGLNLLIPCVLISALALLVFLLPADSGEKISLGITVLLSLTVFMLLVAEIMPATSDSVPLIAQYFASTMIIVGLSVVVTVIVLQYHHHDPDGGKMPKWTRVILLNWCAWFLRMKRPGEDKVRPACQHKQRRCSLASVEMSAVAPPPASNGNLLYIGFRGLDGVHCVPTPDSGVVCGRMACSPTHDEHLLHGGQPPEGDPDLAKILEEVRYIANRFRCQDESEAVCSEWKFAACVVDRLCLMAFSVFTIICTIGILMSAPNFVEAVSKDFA
Neuronal acetylcholine receptor subunit alpha-7 (Rattus norvegicus), sequence (Q05941 whole entry): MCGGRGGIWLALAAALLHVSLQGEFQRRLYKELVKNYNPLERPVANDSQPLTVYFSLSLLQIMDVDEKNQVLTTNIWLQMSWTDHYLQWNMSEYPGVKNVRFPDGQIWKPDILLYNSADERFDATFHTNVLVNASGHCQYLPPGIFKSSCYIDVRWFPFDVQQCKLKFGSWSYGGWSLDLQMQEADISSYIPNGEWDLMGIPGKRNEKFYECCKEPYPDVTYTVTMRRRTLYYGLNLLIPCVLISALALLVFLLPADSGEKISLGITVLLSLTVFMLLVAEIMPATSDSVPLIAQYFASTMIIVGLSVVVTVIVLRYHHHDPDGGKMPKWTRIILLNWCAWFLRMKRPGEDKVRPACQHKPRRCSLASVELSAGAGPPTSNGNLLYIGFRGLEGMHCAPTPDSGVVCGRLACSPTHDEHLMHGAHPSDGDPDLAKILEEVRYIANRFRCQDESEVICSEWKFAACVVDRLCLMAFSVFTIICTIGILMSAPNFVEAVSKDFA

CCC(=O)c1cc(-c2ccc(Cl)cc2)n(-c2ccc(S(N)(=O)=O)cc2)c1C
bioavailability [1]: 83%
Cmax [2]: 41 ng/mL
Vd [3]: 4.6 L/kg
Activity (Oocyte [4]): inactive
Cmax [5]: 87 ng/mL
clearance [6]: 41.7 mL/min/kg
Activity (Mus musculus): Active
Drug uptake (Brain [7]): 140 ng/g
remaining at 0.5 h [8]: 96%
half-life [9]: 60 min
Vd [10]: 1.7 L/kg
Drug uptake (Brain [11]): 2 ng/g
Activity (Oocyte [12]): Dose-dependent effect
half-life [13]: 102 min
bioavailability [14]: 55%
Cp (Rattus norvegicus [15]): 1 µg/mL
Activity [16]: inactive
Drug uptake (Brain [17]): 15 ng/g
Vd [18]: 2.8 L/kg
Activity [19]: Active
Cp (Rattus norvegicus [20]): 12.4 µg/mL
Cp (Rattus norvegicus [21]): 5 µg/mL
clearance [22]: 18.3 mL/min/kg
half-life [23]: 78 min
clearance [24]: 35 mL/min/kg
Activity (Oocyte [25]): Active
Activity [26]: inactive
Cmax [27]: 17 ng/mL
bioavailability [28]: 68%

Cc1cc(C(=O)c2cc(-c3ccc(Cl)cc3)n(-c3ccc(S(N)(=O)=O)cc3)c2C)ccc1Cl
remaining at 0.5 h [8]: 38%
Efficacy [29]: 9%
EC50 [30]: 4.88 µM

Cc1c(C(=O)N2CCCCC2)cc(-c2ccc(Cl)cc2)n1-c1ccc(S(N)(=O)=O)cc1
Efficacy [29]: 11%
EC50 [30]: > 30 µM

Cc1c(C(=O)N(C)C)cc(-c2ccc(Cl)cc2)n1-c1ccc(S(N)(=O)=O)cc1
Efficacy [29]: 4%
EC50 [30]: > 30 µM

CCN(C)C(=O)c1cc(-c2ccc(Cl)cc2)n(-c2ccc(S(N)(=O)=O)cc2)c1C
Efficacy [29]: 3%
EC50 [30]: > 30 µM

CCOC(=O)c1cc(-c2ccc(Br)cc2)n(-c2ccc(S(N)(=O)=O)cc2)c1C
remaining at 0.5 h [8]: 2%
Efficacy [29]: 20%
EC50 [30]: 2.6 µM

Cc1c(C(=O)CC(C)C)cc(-c2ccc(Cl)cc2)n1-c1ccc(S(N)(=O)=O)cc1
remaining at 0.5 h [8]: 44%
Efficacy [29]: 74%
EC50 [30]: 3.9 µM

COc1ccc(F)cc1C(=O)c1cc(-c2ccc(Cl)cc2)n(-c2ccc(S(N)(=O)=O)cc2)c1C
remaining at 0.5 h [8]: 45%
Efficacy [29]: 26%
EC50 [30]: 10.5 µM

CC(=O)c1cc(-c2ccc(Cl)cc2)n(-c2ccc(S(N)(=O)=O)cc2)c1C
remaining at 0.5 h [8]: 64%

Cc1c(C(=O)N2CCOCC2)cc(-c2ccc(Cl)cc2)n1-c1ccc(S(N)(=O)=O)cc1
Efficacy [29]: 5%
EC50 [30]: > 30 µM

Cc1c(C(=O)N2CCCC2)cc(-c2ccc(Cl)cc2)n1-c1ccc(S(N)(=O)=O)cc1
remaining at 0.5 h [8]: 31%
Efficacy [29]: 57%
EC50 [30]: 9.4 µM

Cc1ccc(C(=O)c2cc(-c3ccc(Cl)cc3)n(-c3ccc(S(N)(=O)=O)cc3)c2C)cc1
Efficacy [29]: 7%
EC50 [30]: > 30 µM

Cc1c(C(=O)c2ccc(Cl)cc2)cc(-c2ccc(Cl)cc2)n1-c1ccc(S(N)(=O)=O)cc1
Efficacy [29]: 5%
EC50 [30]: > 30 µM

Cc1c(C(=O)C2CC2)cc(-c2ccc(Cl)cc2)n1-c1ccc(S(N)(=O)=O)cc1
remaining at 0.5 h [8]: 92%
Efficacy [29]: 25%
EC50 [30]: 4.9 µM

CCOC(=O)c1cc(-c2ccc(Cl)cc2)n(-c2ccc(S(N)(=O)=O)cc2)c1C
remaining at 0.5 h [8]: 3%

Cc1c(C(=O)N(C)C(C)C)cc(-c2ccc(Cl)cc2)n1-c1ccc(S(N)(=O)=O)cc1
Efficacy [29]: 8%
EC50 [30]: > 30 µM

Cc1c(C(=O)O)cc(-c2ccc(Cl)cc2)n1-c1ccc(S(N)(=O)=O)cc1
Efficacy [29]: 8%
EC50 [30]: > 30 µM

CCCN(CCO)C(=O)c1cc(-c2ccc(Cl)cc2)n(-c2ccc(S(N)(=O)=O)cc2)c1C
remaining at 0.5 h [8]: 58%
Efficacy [29]: 11%
EC50 [30]: 3.6 µM
